PubChem BioAssay AID624107 (Broad Institute, 2012)
The source made the active and inactive calls.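 Rule for the calls: active = fitted absorbance curve falls past 35% inhibition at a dose no higher than twice the top tested dose; inconclusive = flat fit at 30 to 70% inhibition, or poor fit; inactive = the rest.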

Test system: not listed separately
Experiment: P. aeruginosa PAK growth delay with EDDHA – PAK strain, absorbance 405 nm, dry powder, dose response (AID 624107)
Conditions: P. aeruginosa PAK + EDDHA, pyoverdine absorbance 405 nm, 28 h; at 100 µM (top of the series)
Method in brief: (§1)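 system = Pseudomonas aeruginosa PAK wild-type strain, whole bacterial cells | reagent = EDDHA 2 µM | medium = succinate M9 medium at pH 7.0 with 2 µM EDDHA | compound dosing = 100 µM to 15 nM final | incubation = 28 h, 30 °C, humidified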

Compound	activity change, negative = inhibition
Clc1ccc(C(c2cccc(Cl)n2)c2nn[nH]n2)cc1 (stereo unspecified)	14.5% (inactive)
CCCCC(C#N)c1ccccn1 (stereo unspecified)	3.52% (inactive)
COCCOCCC(C#N)c1ccc(Cl)cc1 (stereo unspecified)	6.79% (inactive)
N#CC(c1ccc(F)cc1)c1cccc(Cl)n1 (stereo unspecified)	-39.4% (inactive)
COCCNC(C#N)c1ccc(Cl)cc1 (stereo unspecified)	-17.9% (inactive)
COCCC(C#N)c1ccc(Cl)cc1 (stereo unspecified)	-7.69% (inactive)
N#CC(c1ccc(C(F)(F)F)c(Cl)n1)c1ccccc1OC(F)(F)F (stereo unspecified)	-22.7% (inactive)
CCCCC(c1ccc(Cl)cc1)c1nn[nH]n1 (stereo unspecified)	-16.3% (inactive)
CCCCC(C#N)c1ccc(Cl)cc1 (stereo unspecified)	-14% (inactive)

Test system: P. aeruginosa PAK + EDDHA, pyoverdine absorbance 405 nm, 28 h
Experiment: as above
Conditions: not given
Method in brief: as §1

Compound	AC35
N#CC(c1cccc(C(F)(F)F)n1)c1ccc(Cl)cc1F (stereo unspecified)	5.42 µM
N#CC(c1ccc(Cl)cc1)c1cccc(Cl)n1 (stereo unspecified)	11.8 µM
N#CC(c1cccc(Cl)n1)c1ccc(Cl)cc1F (stereo unspecified)	5.28 µM
N#CC(c1ccc(Cl)cc1)c1ncccc1Cl (stereo unspecified)	22 µM
CN(C)CCCC(C#N)c1ccc(Cl)cc1 (stereo unspecified)	> 100 µM (inactive)
N#CC(c1ccc(Cl)cc1)c1cccc(C(F)(F)F)n1 (stereo unspecified)	3.67 µM
N#CC(c1ccc(F)cc1)c1cccc(C(F)(F)F)n1 (stereo unspecified)	9.8 µM
